In paper PMC2897705 (Biochemistry, 2010):
One block for each molecule: values may come before it.

Assays:
Format in all cases: biochemical
LRRK2 [1] = molecular target: T1, LRRK2 (Mus musculus, UniProt Q5S006); assay: TR-FRET assay of LRRK2-catalyzed PLK-peptide phosphorylation
In short: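 Mouse-brain-derived LRRK2 (4 nM) phosphorylates PLK-peptide (RRRSLLE) with varied ATP. Runs are in duplicate, 4 h at room temperature, stopped with 10 mM EDTA, then 2 h with 2 nM Eu-anti-phospho-PLK before the TR-FRET read. For inhibitor studies, ATP is varied at 100 nM PLK-peptide with test compound 0–16.7 µM. Initial velocities are fitted by nonlinear least squares.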

LRRK2 [2] = molecular target: T1, LRRK2; assay: Radiometric assay of LRRK2-catalyzed LRRKtide phosphorylation; conditions: for effect of nucleotide on kinase activity: LRRKtide phosphorylation, data not shown
LRRK2 [3] = molecular target: T1, LRRK2; assay: Radiometric TLC assay of LRRK2-catalyzed GTP hydrolysis; conditions: for Ki: read-out: apparent dissociation constant Ki,app
In short: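 LRRK2 purified from BAC-transgenic mouse brain (30 nM) starts GTP hydrolysis with GTP plus [α-33P]-GTP. Runs are in triplicate, 20 min at room temperature, stopped with 20 mM EDTA. [α-33P]-GDP is resolved on PEI-cellulose TLC (0.5 M KH2PO4, pH 3.4) and counted by scintillation. Initial velocities versus [GTP] are fitted to Michaelis–Menten.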

[4] = 200 µM GTP, 0.5 mM ADP, 0.5 mM ATP or 1 µM PLK

T1 sequence (Q5S006 whole entry): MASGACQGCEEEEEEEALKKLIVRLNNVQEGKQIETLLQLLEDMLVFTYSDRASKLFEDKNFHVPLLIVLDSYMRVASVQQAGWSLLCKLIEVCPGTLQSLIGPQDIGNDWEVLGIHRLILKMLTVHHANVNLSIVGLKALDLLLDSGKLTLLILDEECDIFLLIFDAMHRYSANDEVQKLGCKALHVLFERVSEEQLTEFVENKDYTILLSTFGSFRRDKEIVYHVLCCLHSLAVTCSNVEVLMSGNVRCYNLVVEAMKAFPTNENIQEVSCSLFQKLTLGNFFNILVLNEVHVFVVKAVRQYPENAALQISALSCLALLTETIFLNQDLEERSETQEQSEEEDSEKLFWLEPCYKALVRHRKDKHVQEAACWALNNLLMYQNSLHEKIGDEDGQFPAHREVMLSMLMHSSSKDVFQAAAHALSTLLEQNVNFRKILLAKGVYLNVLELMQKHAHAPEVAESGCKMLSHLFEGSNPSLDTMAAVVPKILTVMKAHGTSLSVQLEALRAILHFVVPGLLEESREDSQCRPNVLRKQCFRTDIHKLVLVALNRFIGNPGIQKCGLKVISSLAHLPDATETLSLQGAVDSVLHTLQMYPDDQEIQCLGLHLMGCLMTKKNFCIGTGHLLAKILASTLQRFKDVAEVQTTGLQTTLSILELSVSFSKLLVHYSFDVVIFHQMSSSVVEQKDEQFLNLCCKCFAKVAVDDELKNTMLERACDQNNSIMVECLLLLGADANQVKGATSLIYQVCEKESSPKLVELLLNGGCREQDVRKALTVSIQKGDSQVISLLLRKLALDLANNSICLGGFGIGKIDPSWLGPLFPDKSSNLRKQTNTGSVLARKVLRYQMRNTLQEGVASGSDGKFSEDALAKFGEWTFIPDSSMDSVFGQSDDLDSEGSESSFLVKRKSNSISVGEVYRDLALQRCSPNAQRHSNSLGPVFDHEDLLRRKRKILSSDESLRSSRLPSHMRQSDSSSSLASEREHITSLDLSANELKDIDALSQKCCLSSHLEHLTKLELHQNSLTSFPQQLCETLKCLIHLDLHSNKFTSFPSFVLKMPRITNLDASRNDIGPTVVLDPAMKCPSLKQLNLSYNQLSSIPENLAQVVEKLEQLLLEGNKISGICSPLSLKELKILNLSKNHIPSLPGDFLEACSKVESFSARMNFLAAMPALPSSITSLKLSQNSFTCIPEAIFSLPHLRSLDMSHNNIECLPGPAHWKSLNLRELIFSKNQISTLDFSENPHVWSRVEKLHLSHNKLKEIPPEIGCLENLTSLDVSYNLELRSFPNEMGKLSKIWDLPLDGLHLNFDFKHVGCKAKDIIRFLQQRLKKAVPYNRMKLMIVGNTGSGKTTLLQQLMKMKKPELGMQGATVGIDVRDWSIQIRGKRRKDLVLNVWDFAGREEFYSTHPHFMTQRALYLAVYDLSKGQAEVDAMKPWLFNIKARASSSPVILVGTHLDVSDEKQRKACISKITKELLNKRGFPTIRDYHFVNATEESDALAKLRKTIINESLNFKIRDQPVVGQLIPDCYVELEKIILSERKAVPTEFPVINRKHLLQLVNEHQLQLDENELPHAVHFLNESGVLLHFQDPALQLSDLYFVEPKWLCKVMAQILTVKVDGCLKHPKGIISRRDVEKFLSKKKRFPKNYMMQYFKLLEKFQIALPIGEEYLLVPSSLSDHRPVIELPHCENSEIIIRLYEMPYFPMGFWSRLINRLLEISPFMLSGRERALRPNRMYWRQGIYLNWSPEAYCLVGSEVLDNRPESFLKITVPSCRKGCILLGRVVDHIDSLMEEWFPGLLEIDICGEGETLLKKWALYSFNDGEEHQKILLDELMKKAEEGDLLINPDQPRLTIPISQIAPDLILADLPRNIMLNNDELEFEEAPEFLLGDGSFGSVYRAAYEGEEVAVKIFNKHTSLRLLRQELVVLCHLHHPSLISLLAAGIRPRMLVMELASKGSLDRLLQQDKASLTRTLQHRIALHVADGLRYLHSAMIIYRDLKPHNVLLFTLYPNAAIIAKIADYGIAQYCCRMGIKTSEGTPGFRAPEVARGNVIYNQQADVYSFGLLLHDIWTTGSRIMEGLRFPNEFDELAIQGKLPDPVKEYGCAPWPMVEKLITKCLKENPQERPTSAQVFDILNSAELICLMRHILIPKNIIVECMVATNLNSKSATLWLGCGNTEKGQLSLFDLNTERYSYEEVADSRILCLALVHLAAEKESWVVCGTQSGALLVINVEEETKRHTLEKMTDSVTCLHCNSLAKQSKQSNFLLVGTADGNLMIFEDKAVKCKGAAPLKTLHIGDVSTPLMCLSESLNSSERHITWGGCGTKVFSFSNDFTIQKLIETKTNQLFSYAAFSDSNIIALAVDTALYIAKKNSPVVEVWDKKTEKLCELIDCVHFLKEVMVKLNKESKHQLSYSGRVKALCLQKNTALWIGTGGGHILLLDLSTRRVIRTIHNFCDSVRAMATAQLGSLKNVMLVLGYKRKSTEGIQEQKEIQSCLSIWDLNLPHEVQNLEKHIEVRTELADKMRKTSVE

Ki (LRRK2 [1]; read-out: Ki,e, PLK-peptide as phosphoryl acceptor): 2.5 µM
difference of Ki,e between PLK-peptide and LRRKtide reactions (LRRK2 [2]): 5 fold
Ki (LRRK2 [2]; read-out: Ki,e, LRRKtide as phosphoryl acceptor): 12 µM
Structure (SMILES): Nc1ncnc2c1ncn2[C@@H]1O[C@H](COP(=O)(O)O)[C@@H](O)[C@H]1O [AMP]

Structure (SMILES): CN[C@@H]1C[C@H]2O[C@@](C)([C@@H]1OC)n1c3ccccc3c3c4c(c5c6ccccc6n2c5c31)C(=O)NC4 [staurosporine]
inhibition of GTPase activity (LRRK2 [3]; data not shown): does not inhibit GTPase activity at all
inhibition of LRRK2 kinase activity (LRRK2 [1]; kinase assay not specified, data not shown): inhibits LRRK2 kinase activity

solvent isotope effect ^Dkcat (LRRK2 [3]; 1 mM GTP, pH 7.4, D2O molar fraction 0.86, four experiments): 0.97 ± 0.04
kcat (LRRK2 [3]; GTP hydrolysis): 0.23 ± 0.02 s⁻¹
Km (LRRK2 [3]; read-out: Km (KGTP), GTP hydrolysis): 210 ± 29 µM
Structure (SMILES): Nc1nc2c(ncn2[C@@H]2O[C@H](COP(=O)(O)OP(=O)(O)OP(=O)(O)O)[C@@H](O)[C@H]2O)c(=O)[nH]1 [GTP]
effect of nucleotide on kinase activity (LRRK2 [2]): no significant activation or inhibition of kinase activity was detected

Ki (LRRK2 [3]; 200 µM GTP): 97 ± 16 µM
Structure (SMILES): Nc1nc2c(ncn2[C@@H]2O[C@H](COP(=O)(O)OP(=O)(O)O)[C@@H](O)[C@H]2O)c(=O)[nH]1 [GDP]
effect of nucleotide on kinase activity (LRRK2 [2]): no significant activation or inhibition of kinase activity was detected

difference in dissociation constants, GTPase vs kinase reaction (LRRK2 [3]): 30 fold
Ki (LRRK2 [3]; 200 µM GTP): 600 ± 100 µM
Structure (SMILES): Nc1ncnc2c1ncn2[C@@H]1O[C@H](COP(=O)(O)OP(=O)(O)O)[C@@H](O)[C@H]1O [ADP]
inhibition of GTPase activity (LRRK2 [3]; [4]): Inhibition of GTPase activity was detected

Ki (LRRK2 [3]; 200 µM GTP): 2900 ± 300 µM
Structure (SMILES): Nc1nc2c(ncn2[C@@H]2O[C@H](COP(=O)(O)O)[C@@H](O)[C@H]2O)c(=O)[nH]1 [GMP]
effect of nucleotide on kinase activity (LRRK2 [2]): no significant activation or inhibition of kinase activity was detected

Structure (SMILES): Nc1ncnc2c1ncn2[C@@H]1O[C@H](COP(=O)(O)OP(=O)(O)OP(=O)(O)O)[C@@H](O)[C@H]1O [ATP]
inhibition of GTPase activity (LRRK2 [3]; [4]): Inhibition of GTPase activity was detected
KA (KATP) (LRRK2 [1]; ATP with PLK-peptide as phosphoryl acceptor, global fit): 13 ± 2.9 µM
KA (KATP) (LRRK2 [2]; ATP with LRRKtide as phosphoryl acceptor, global fit): 67 ± 6.4 µM
